We go through 18 compounds from PubChem BioAssay.

The source made the active and inactive calls.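 How the source made its calls: active means duplicate-averaged activation above buffer control mean plus 5 SD of those controls; inactive means the rest.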

This assay is described as follows: nonspecific flux increase, KCNQ1-free cells – parental CHO cells, counter-screen for KCNQ1 potentiator project (AID 493006). The conditions noted are these: parental CHO-K1 cells, FluxOR thallium flux, at 10 µM; hits give high values. In a few lines:
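Test system: parental CHO-K1 cells, FluxOR dye-loaded / Probe or stimulus: potassium plus thallium depolarizing stimulus, 5x stock 12.5 mM K2SO4, Tl2SO4 / Timing: overnight 37 °C plating, 90 min dye, 20 min dark compound / Measured by: kinetic thallium-flux fluorescence / Read-out: max-minus-min fluorescence over baseline, percent of buffer-to-R-L3 span / Benchmarks: buffer and R-L3 controls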
On the technique in general: Counterscreens check selectivity or assay interference.
For the compound `S=c1nc(C2CCCCC2)n(-c2ccccc2)[nH]1`, the activation is 356% (active).
Turning to `Cc1cccc(NC(=S)NC(=O)c2ccc(Br)o2)c1C`, the result was inactive.
Same read-out and setting: the same measure for `CC(C)CSC1=NSC2=NC(=O)/C(=C\c3cccs3)C(=N)N12`: “inactive”; for `Cc1ccc(C2=NOC(=O)/C2=C\C=C\c2ccccc2)cc1`: “inactive”; for `O=C(Cn1c(C(F)(F)F)nc2ccccc21)N=Nc1c(O)[nH]c2ccc(Br)cc12`: “inactive”.
Same read-out and setting: the same measure for `Cc1ccccc1C(=O)c1c[nH]c(C(=O)N2CCN(c3ccccc3F)CC2)c1`: “inactive”.
Regarding `COc1cccc(OCC(=O)NNC(=O)C(=O)Nc2cccc(C)c2)c1`, the activation is 188% (active).
For the compound `COC(=O)c1ccsc1NC(=O)CN1CCN(Cc2ccc3c(c2)OCO3)CC1`, the result was inactive.
Consider `Cc1sc2nc(CN3CCOCC3)[nH]c(=S)c2c1C`, for which the activation was 312% (active).
`COc1cccc(C(=O)COc2ccc(NC(=O)c3ccccc3)cc2)c1`: the result was inactive.
The same measure, in the same setting: the same measure for `CCCC(=O)Nc1cc(Cl)ccc1N1CCN(C(=O)CC)CC1`: “inactive”.
`CCOC(=O)CC1=NS(=O)(=O)c2ccccc2N1`: the result was inactive.
Still for that read-out and setting: the same measure for `O=C(CSc1ccc2ccccc2n1)Nc1ccc(N2CCOCC2)cc1`: “inactive”.
Regarding `CCCn1c(SCN2C(=O)c3ccccc3C2=O)nc2cc(Cl)ccc2c1=O`, the activation is 179% (active).
On the same count and under the same terms, the same measure for `CCC1(c2ccc(Cl)cc2)NC(=S)N(c2ccc(C)c(C)c2)N1` (stereo not drawn): 706% (active); for `O=C(NC(=S)N1CCN(C/C=C/c2ccccc2)CC1)c1ccc(F)cc1`: 190% (active).
With `CCc1ccc(-c2c(C)sc(NC(C)=O)c2C(N)=O)cc1`, the result was inactive.
Same read-out and setting: the same measure for `CCOc1ccccc1NC(=O)C1CCCN(S(=O)(=O)c2ccccc2)C1` (stereo not drawn): “inactive”.
